Assay results taken from ChEMBL document CHEMBL1137782, “Identification of peptide substrate and small molecule inhibitors of testis-specific serine/threonine kinase1 (TSSK1) by the developed assays” (J Med Chem, 2009).

T1: Testis-specific serine/threonine-protein kinase 1 (Homo sapiens) (UniProt Q9BXA7)
T1 sequence (whole entry): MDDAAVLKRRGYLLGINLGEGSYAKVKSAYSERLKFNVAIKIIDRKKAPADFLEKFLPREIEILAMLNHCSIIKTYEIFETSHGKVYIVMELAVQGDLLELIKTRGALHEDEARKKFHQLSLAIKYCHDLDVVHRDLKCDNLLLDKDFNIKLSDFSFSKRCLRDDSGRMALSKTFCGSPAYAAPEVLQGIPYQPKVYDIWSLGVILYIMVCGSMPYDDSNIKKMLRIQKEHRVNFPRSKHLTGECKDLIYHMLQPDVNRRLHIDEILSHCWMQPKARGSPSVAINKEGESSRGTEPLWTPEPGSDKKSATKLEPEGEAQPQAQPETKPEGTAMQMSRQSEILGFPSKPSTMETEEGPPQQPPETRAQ

T2: Testis-specific serine/threonine-protein kinase 1 (Homo sapiens, UniProt Q9BXA7)
T2 sequence (Q9BXA7 whole entry): T1 sequence (whole entry)

B1: Testis-specific serine/threonine-protein kinase 1 (Homo sapiens), Q9BXA7 (protein)
chain: T1 sequence (whole entry)

How the values were obtained:
[1] = molecular target: T1, Testis-specific serine/threonine-protein kinase 1 (Homo sapiens); assay: Inhibition of TSSK1-catalyzed phosphorylation of AALVRQMSVAFFFK substrate at 20 uM by luminescent kinase assay
In short: (§1)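 Luminescent Kinase-Glo read-out of ATP left after reaction. Buffer 40 mM Tris-HCl, 20 mM MgCl2, 0.1 mg/mL BSA, 2 mM DTT. Final 0.5 μg/well TSSK1, 10 μM Pep8 peptide, 1.5 μM ATP. Incubated 2 h at 37 °C, then an equal volume of Kinase-Glo added for 10 min at room temperature before luminescence (RLU) reading. Controls lacked peptide or lacked TSSK1; staurosporine 100 μM as positive control.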

[2] = molecular target: T2, Testis-specific serine/threonine-protein kinase 1; assay: Inhibition of TSSK1-catalyzed phosphorylation of AALVRQMSVAFFFK substrate by LC-MS based HTP assay in presence of Pep8-(O2)
In short: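 TSSK1 reaction at final 75 ng/well enzyme, 10 μM Pep8, 25 μM ATP in Tris-HCl/MgCl2/BSA/DTT buffer, 90 min at 37 °C. Acetonitrile quench carried 7 μM sulfone internal standard Pep8-P(O2). After 15000g spin, C18 HPLC-MS analysis. Pep8-P concentration calculated from its peak area relative to the internal standard using a normalization factor, and IC50 derived from that.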

[3] = molecular target: T2, Testis-specific serine/threonine-protein kinase 1; assay: Inhibition of TSSK1-catalyzed phosphorylation of AALVRQMSVAFFFK substrate by luminescent kinase assay; in short: as §1
[4] = molecular target: T2, Testis-specific serine/threonine-protein kinase 1; assay: Inhibition of TSSK1-catalyzed phosphorylation of AALVRQMSVAFFFK substrate by LC-MS based HTP assay in absence of Pep8-(O2)
In short: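 End-point LC-MS read-out of phosphorylated Pep8 (Pep8-P). Reaction in 40 mM Tris-HCl, 20 mM MgCl2, 0.1 mg/mL BSA, 2 mM DTT with final 75 ng/well TSSK1, 10 μM Pep8, 25 μM ATP, run 90 min at 37 °C. Quenched with acetonitrile, spun 15000g 10 min, then analysed by C18 HPLC-MS using formic acid/acetonitrile gradient. IC50 taken from Pep8-P peak area with no internal standard.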

[5] = substrate: Nc1ncnc2c1ncn2[C@@H]1O[C@H](COP(=O)(O)OP(=O)(O)OP(=O)(O)O)[C@@H](O)[C@H]1O; assay: (§2) Activity at TSSK1 by Michaelis-Menten plot
In short: (§3)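 Enzyme time courses quantified phosphorylated Pep8 by LC-MS. ATP was varied 3.13–200 μM with Pep8 at 30 μM, or Pep8 0–40 μM with ATP at 200 μM. Reactions were quenched with acetonitrile containing 7 μM sulfone internal standard. Initial velocities were taken in duplicate and fitted to Michaelis-Menten by nonlinear least squares.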

[6] = substrate: CSCC[C@H](NC(=O)[C@H](CCC(N)=O)NC(=O)[C@H](CCCNC(=N)N)NC(=O)[C@@H](NC(=O)[C@H](CC(C)C)NC(=O)[C@H](C)NC(=O)[C@H](C)N)C(C)C)C(=O)N[C@@H](CO)C(=O)N[C@H](C(=O)N[C@@H](C)C(=O)N[C@@H](Cc1ccccc1)C(=O)N[C@@H](Cc1ccccc1)C(=O)N[C@@H](Cc1ccccc1)C(=O)N[C@@H](CCCCN)C(=O)O)C(C)C; assay: as §2; in short: as §3

Row | Molecule | inhibition [1] [%] | IC50 [2] [µM] | further results
1 | CCc1cc(=O)oc2cc3c(c(O)c12)C(=O)CC(C)O3 (stereo not drawn) | > 40 | – | –
2 | CC(C)c1nc2cc3c(cc2[nH]c1=O)nc(-c1ccc(C(=O)O)cc1)n3CCCc1ccccc1 | – | 38 | –
3 | O=C(c1ccc(-c2ccc(C(=O)C(O)S(=O)(=O)O)cc2)cc1)C(O)S(=O)(=O)O (stereo not drawn) | – | 19.1 | IC50 [3]: 24.8 µM; IC50 [4]: 14.4 µM
4 | CCCc1cc(=O)oc2cc3c(c(O)c12)C(=O)CC(C)O3 (stereo not drawn) | > 40 | – | IC50 [3]: 38.7 µM
5 | CCCc1c(Cl)c(=O)oc2cc(O)cc(O)c12 | > 40 | – | –
6 | CC(=O)Nc1ccc(-c2nc3cc4[nH]c(=O)c(C)nc4cc3n2CCCc2ccccc2)cc1 | – | 98 | –
7 | CC(C)C[C@H](CC(=O)N[C@H](CCC(N)=O)C(=O)O)NC(=O)c1cc(Cl)ccc1N | > 40 | – | –
8 | C=CC(=O)Oc1cc(O)c2c(CCC)cc(=O)oc2c1 | > 40 | – | –
9 | O=C(c1ccc(-c2ccc(C(=O)C(O)O)cc2)cc1)C(O)O | > 40 | – | IC50 [3]: 43.2 µM
10 | O=c1oc2cc(O)cc(O)c2c2c1CCCC2 | > 40 | – | –
11 | CCCCCCCn1c(-c2ccc(O)c(O)c2)nc2cc3[nH]c(=O)c(C(C)C)nc3cc21 | – | 72 | –
12 | Cc1c(Cc2ccccc2)c(=O)oc2cc(O)cc(O)c12 | > 40 | – | –
13 | B1 | – | – | Km [5]: 50.5 µM; Km [6]: 25.2 µM
